Screening data as filed in PubChem.
The list is not random: actives were taken first. Their share in the collection is about 1.7%.
PglD inh: C. jejuni PglD acetyltransferase inhibitors, primary screen, biochemical, DTNB colorimetric, single point. UDP-N-acetylbacillosamine N-acetyltransferase PglD (Campylobacter jejuni). purified PglD enzyme, DTNB colorimetric CoA detection. inhibition, % at 12.5 µM. 360,000 tested, 0.098% active. AID 602405, 2012; in the data active means inhibition above about 16%, passing the limit was not always enough; inconclusive means no clear call, values can overlap the other calls
PfHsp90 set2: growth inhibition of PfHsp90-expressing yeast, primary screen, antimalarial PfHsp90 inhibitor project, S. cerevisiae, BacTiter-Glo luminescence, single point, set 2 | AID 504621, 2011 | inhibition, % at 9.4 µM | 310,000 tested, 0.32% active | BacTiter-Glo ATP, 48 h; yeast lacking PDR1 and PDR3 efflux regulators;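 active means every replicate shows inhibition above about 80%, whatever the replicate mean, limit read from the data; inconclusive means mean inhibition reaches the set limit but some replicate falls short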;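 further: 0% = DMSO neutral controls and 100% = 20 µM radicicol positive controls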
Rtt109 Vps75: inhibitors of C. albicans Rtt109/Vps75 HAT, primary screen, biochemical, ThioGlo CoA-SH fluorescence, plate reader. purified Rtt109/Vps75, 4 h. 330,000 tested, 0.16% active. inhibition, % at 34.9 µM. Histone acetyltransferase RTT109 (Candida albicans (strain SC5314 / ATCC MYA-2876)), …;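 active means inhibition of at least 50% in every replicate; inconclusive means best replicate reaches 50% inhibition but some replicates fall short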
Target sequence (Q5AAJ8 whole entry, looked up): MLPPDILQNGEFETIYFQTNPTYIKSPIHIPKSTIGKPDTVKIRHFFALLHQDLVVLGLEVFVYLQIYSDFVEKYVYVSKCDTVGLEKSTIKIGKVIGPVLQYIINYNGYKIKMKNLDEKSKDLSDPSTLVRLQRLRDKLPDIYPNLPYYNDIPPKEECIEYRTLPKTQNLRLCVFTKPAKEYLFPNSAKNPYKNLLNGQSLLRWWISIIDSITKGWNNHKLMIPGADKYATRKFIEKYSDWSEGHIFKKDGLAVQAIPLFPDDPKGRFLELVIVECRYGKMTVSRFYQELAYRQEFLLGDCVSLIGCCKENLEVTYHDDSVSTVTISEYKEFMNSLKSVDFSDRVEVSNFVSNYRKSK
FN deposition inh: inhibitors of fibronectin matrix deposition, primary screen, AH1F cells, Alexa488-fibronectin fluorescence, plate reader. inhibition, % at 12.6 µM. 350,000 tested, 0.086% active. AH1F fibroblasts, overnight. AID 743247, 2014;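 active means mean inhibition across replicates of 30% or more, regardless of how many single replicates reach that level; inconclusive means mean under 30% yet at least half of replicates reach 30%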;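 further: positive control wells lacked labelled fibronectin entirely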
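test system = AH1F fibroblasts assembling fluorescent fibronectin matrix | quantity = 10000 AH1F cells per well | buffer or medium = DMEM plus 2% serum, read in PBS | doses = single dose, pinned | incubation = 1 h cell attachment, overnight exposure to compound and label | detection = fluorescence at 485 nm excitation, 525 nm emission | read-out basis = inhibition from reduced deposited-fibronectin fluorescence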
CSC inhib: cancer stem cell viability inhibitors, primary screen, luminescence; cancer stem cell-like cells viability; inhibition, % at 7.5 µM; 300,000 tested, 1.1% active; AID 2717, 2010; in the data active means inhibition above about 75%; inconclusive means no clear call, values can overlap the other calls; tested in HMLE shEcad cells
SKKanGAS inh: S. pyogenes SKKanGAS growth inhibitors in kanamycin, primary screen, streptokinase expression inhibitor project, SKKanGAS strain, BacTiter-Glo luminescence. 6 h. inhibition, % at 7.5 µM. 300,000 tested, 1.3% active. AID 1662, 2009;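 active means mean replicate score, as percent of positive control median, at least 50; inconclusive means mean below 50 but one replicate at or above 50; inactive means mean and every replicate below 50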;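 further: strain carries kanamycin resistance gene driven by streptokinase promoter and grows in 40 µg/ml kanamycin; loss of luminescence reflects streptokinase promoter inhibition or plain growth inhibition; 0% = median of DMSO wells and 100% = positive control at its reference dose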
* hit, by the source's call; u = inconclusive; x = no result given.

SMILES | PglD inh | PfHsp90 set2 | Rtt109 Vps75 | FN deposition inh | CSC inhib | SKKanGAS inh
C[C@@H]1CN([C@@H](C)CO)C(=O)c2cc(NC(=O)CCN3CCOCC3)ccc2O[C@@H]1CN(C)S(=O)(=O)c1ccc(Cl)cc1 | 0 | x | x | x | x | x
O=C(c1ccc2c(c1)OCO2)N1C[C@H]2[C@@H](c3ccccc31)[C@@H](CO)N2Cc1ccccc1Cl | -2 | x | x | x | x | x
CCCC1CC(C(=O)NC(C(C)Cl)C2OC(SC)C(O)C(O)C2O)N(C)C1 (centres undefined) | 3 | 7 | 6 | 0 | -9 | 106*
C[C@@H]1CN([C@@H](C)CO)C(=O)c2cccc(NC(=O)Nc3ccc(C(F)(F)F)cc3)c2O[C@@H]1CN(C)Cc1ccncc1 | 1 | x | x | x | x | x
C[C@@H]1CN([C@H](C)CO)C(=O)c2cccc(NC(=O)Nc3ccc(F)cc3)c2O[C@H]1CN(C)C(=O)Nc1ccc(F)cc1 | 15 | x | x | x | x | x
Cc1ccc(NC(=S)NCc2ccc(F)cc2)cc1 | 9 | -17 | -17 | -7 | -18 | -13
Cc1ccc(C(=O)C(SC(C)(C)C)n2cncn2)cc1 (centres undefined) | 3 | 83* | -5 | -2 | -1 | 1
CCC(=O)NC(c1ccccc1OC)c1ccc2cccnc2c1O (centres undefined) | x | -94 | -3 | x | 93* | 23
COC(=O)c1c(NC(=S)NN2CCN(C)CC2)sc2c1CCC(C)C2 (centres undefined) | x | 2 | -2 | -5 | 104* | 31
COc1ccccc1NC(=O)Nc1nc(CC(=O)Nc2cccc(F)c2)cs1 | 2 | 3 | u | 0 | -1 | 33
CCCCOC(=O)CSc1nc(N)c(C#N)c(-c2ccc(OCC)cc2)c1C#N | -1 | -7 | 0 | -7 | 14 | -2
CCS(=O)(=O)N1Cc2ccccc2CC1C(=O)Nc1nnc(SCc2ccc(F)cc2)s1 (centres undefined) | x | -30 | -5 | 9 | 16 | 54*
CN1CCc2cccc3c2[C@@H]1Cc1ccc(O)c(O)c1-3 | -1 | 23 | 60* | -13 | x | x
CC(C)CC#Cc1cnc2c(c1)C(=O)N([C@@H](C)CO)C[C@H](C)[C@@H](CN(C)S(=O)(=O)c1cccs1)O2 | 2 | x | x | 3 | x | x
Cc1cccc(NS(=O)(=O)c2ccc(C3CCCCC3)cc2)c1 | 0 | 30 | 2 | -12 | u | 108*
CNC[C@H]1Oc2ccc(NC(=O)C3CCCCC3)cc2C(=O)N([C@@H](C)CO)C[C@H]1C | -4 | x | x | x | x | x
C[C@@H]1CCCCO[C@@H](CN(C)CC2CCCCC2)[C@H](C)CN([C@@H](C)CO)C(=O)c2cc(NC(=O)Nc3ccc(F)cc3)ccc2O1 | -1 | x | x | x | x | x
COc1ccc(C(=O)CC(=O)C(=O)Nc2ccccc2Cl)cc1 | -8 | 2 | -1 | -6 | 5 | 56*
C=C[C@@H]1c2cccc(C)c2N(S(=O)(=O)c2ccc(C)cc2)[C@H](c2ccc(OC(C)=O)cc2)C1(C#N)C#N | -1 | -61 | 2 | -8 | 107* | x
CN/C=C1\C(=O)C(C)(C)Oc2ccc3ccc(=O)oc3c21 | 4 | 16 | -7 | x | -17 | -16
CC(C)n1c(O)c(N=NC(=O)CNC(=O)Cc2ccc(Cl)cc2)c2ccccc21 | 0 | 9 | 8 | 3 | -17 | -1
O=C(N/N=C(\c1ccccc1)c1cccnc1)c1ccc(O)cc1 | -5 | 11 | 4 | 13 | -8 | -4
COc1ccc(C(=O)NC(=S)NNC(=O)c2ccncc2)cc1Br | -4 | 6 | 12 | 6 | x | x
COc1cnc(-c2ccccc2)nc1Oc1ccc(C(C)(C)C)cc1 | 0 | 8 | -2 | x | 49 | 93*
O=C1NC[C@@H](Cc2cccc3ccccc23)N(CCCCC2CCCCC2)C1=O | -1 | -54 | 1 | 4 | 88* | 82*
SMILES | PglD inh | PfHsp90 set2 | Rtt109 Vps75 | FN deposition inh | CSC inhib | SKKanGAS inh
COc1ccc(C[C@@H]2CCn3cc(nn3)COCCCNC2=O)cc1 | x | x | x | -10 | x | x
C[C@H]1CN(C)C(=O)c2cc(N(C)C)ccc2O[C@@H]1CN(C)C | x | x | x | -14 | x | x
Cc1ccccc1S(=O)(=O)NCC[C@@H]1CC[C@@H](NC(=O)C2CC2)[C@H](CO)O1 | 1 | x | x | -2 | x | x
O=C(O)c1ccc(-c2ccc(/C=N/Nc3ccc([N+](=O)[O-])cc3)o2)cc1 | x | -27 | 50* | 3 | -8 | 37
CC1CCC2C(=O)N(c3ccc(NC4CCCCC4)c([N+](=O)[O-])c3)C(=O)C2C1 (centres undefined) | x | -5 | 2 | -5 | 76* | -21
COCC(=O)Nc1ccc2c(c1)C(=O)N(C)C[C@H](OC)[C@@H](C)CN(Cc1ccccn1)[C@H](C)CO2 | 0 | x | x | 9 | x | x
O=C(c1cc(-c2cccc(O)c2)on1)N1CCN(C(c2ccccc2)c2ccccc2)CC1 | 1 | -17 | 4 | -3 | 144* | 30
CCOc1cccc2sc(Nc3nc4ccc(NC(C)=O)cc4s3)nc12 | x | 4 | -6 | 4 | -10 | 71*
CCCCN(CC)S(=O)(=O)c1ccc(C(=O)Nc2nnc(-c3ccccc3Cl)o2)cc1 | 2 | -45 | -4 | x | -9 | 99*
CCOc1ccc(C(=O)NC(=S)Nc2ccccc2N2CCOCC2)cc1Br | x | -14 | 10 | 4 | 101* | 6
Cc1c(Cl)cccc1NC(CC(=O)c1ccccc1)C(=O)O (centres undefined) | x | 14 | 70* | -4 | x | 2
Cc1occc1C(=O)NNC(=S)NC(=O)COc1ccc(Cl)cc1Cl | -4 | 2 | 25 | x | x | 78*
c1ccc(CNc2nc(-c3ccccn3)nc3ccccc23)cc1 | -2 | -15 | -6 | x | 50 | 93*
O=C(Cc1ccc(Cl)cc1)Nc1ccc2oc(=O)ccc2c1 | 0 | -2 | 0 | 1 | -4 | -2
Cc1ccc(-c2cc(-c3ccccc3Cl)[nH]n2)c(O)c1 | 3 | -9 | 10 | 14 | 112* | 110*
COc1ccc(COCC23N=C4SCCCN4[C@H](c4ccccc4O2)[C@H]3CO)cc1 | -1 | x | x | x | x | x
COc1ccc(C(=O)CC(=O)C(=O)Nc2ccccc2C(F)(F)F)cc1 | 1 | 34 | 6 | 3 | 3 | 85*
Cc1cc(C(=O)Nc2cccc3c2O[C@H](CN(C)S(=O)(=O)c2cn(C)cn2)[C@@H](C)CN([C@@H](C)CO)C3=O)n(C)n1 | 2 | x | x | -2 | x | x
CC(C)NC(=O)Nc1ccc2c(c1)C(=O)N([C@@H](C)CO)C[C@H](C)[C@@H](CN(C)S(=O)(=O)c1cccs1)OCCCC[C@@H](C)O2 | -2 | x | x | -8 | x | x
